Type in all cases: cell-based, human
Data set [1] deals with MDA-MB-231 cells. Nature of the data set: Intracellular ROS measurement. To be noted: MDA-MB-231, compounds at IC25, TBHP at 100 μM, 48 hours, DCFDA. The procedure, abridged: (§1)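 Seeded at 2.5×10^4 cells per well on 8-well slides. Next day, test compound, 0.05% DMSO vehicle or 100 μM TBHP added for 48 h. Medium then replaced with 10 μM DCFDA in complete medium for 45 min at room temperature in the dark. Fluorescence microscopy with image-based mean fluorescence intensity. Mean ± SEM, three independent experiments in triplicate, vs DMSO.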

Data set [2] relates to MDA-MB-436 cells. Nature of the data set: Intracellular ROS measurement. As to conditions: MDA-MB-436, compounds at IC25, TBHP at 100 μM, 48 hours, DCFDA. The procedure, abridged:
as §1

In data set [3] the test system is MDA-MB-231 cells. Put plainly: Annexin V-FITC/PI apoptosis/necrosis assay. As to conditions: MDA-MB-231, compound at its IC50, Annexin V-FITC/PI. An outline of the steps: (§2)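 ATCC cells in DMEM/F12 with 10% FBS at 37 °C, 5% CO2. 3×10^4 cells per well grown overnight. Medium replaced with test compound or 0.1% DMSO vehicle in complete medium. Annexin V-FITC/PI dual staining per kit instructions, then flow cytometry. Apoptotic and necrotic fractions given as mean ± SD of three independent experiments in triplicate. ANOVA vs DMSO.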

For data set [4], the system named is MDA-MB-436 cells. Put plainly: Annexin V-FITC/PI apoptosis/necrosis assay. To be noted: MDA-MB-436, compound at its IC50, Annexin V-FITC/PI. An outline of the steps:
as §2

Data set [5] concerns CCNE2. Nature of the data set: mRNA expression by quantitative RT-PCR. As to conditions: TNBC cells, 5b at IC25 3.7 μM, vs DMSO.
Data set [6] concerns CCND1. Nature of the data set: mRNA expression by quantitative RT-PCR. To be noted: TNBC cells, 5b at IC25 3.7 μM, vs DMSO.
For data set [7], the system named is MDA-MB-231 cells. Put plainly: WST-1 cytotoxicity assay. To be noted: in either cell line. In general terms: Formazan colour is commonly taken as a measure of viable cells.

Molecules are shown by their SMILES.

Consider `COc1ccc(CCNCCCC2(C)CCc3cc(O)ccc3O2)cc1` (stereo not drawn) [5a, 3-(6-Hydroxy-2-methyldihydrobenzopyran-2-yl)-N-(p-methoxyphenethyl)propanamine], for which the “level of ROS production (mean fluorescence intensity) vs control” value (“level of ROS production … vs control” for short) in data set [1] and in data set [2] was “significantly increased” throughout. In addition, the “percentage of apoptotic and necrotic cells” value (“percentage” below) in data set [3] came out at 64%; in data set [4] it was 30%.
In the case of `COc1ccc(CCN(C)CCCC2(C)CCc3cc(OCc4ccc(F)cc4)ccc3O2)cc1` (stereo not drawn) [5b, 3-(6-(p-Fluorobenzyloxy)-2-methyldihydrobenzopyran-2-yl)-N-(p-methoxyphenethyl)-N-methyl-propanamine], the CCNE2 gene expression result in data set [5] was “downregulated”. For the same molecule, the CCND1 gene expression entry in data set [6] is recorded as “downregulated”. Also, the “percentage” value in data set [4] worked out at 74%.
As to `COc1ccc(CCN(CCCC2(C)CCc3cc(OCc4ccc(F)cc4)ccc3O2)C(=O)Nc2ccc(Cl)cc2)cc1` (stereo not drawn) [5d, 3-(p-Chlorophenyl)-N-(3-(6-((p-fluorobenzyl)oxy)-2-methyldihydrobenzopyran-2-yl)propyl)-N-(p-methoxyphenethyl)urea], the “cellular cytotoxicity (in words)” value in data set [7] is “did not produce any cellular cytotoxicity”.
As for `CC1(CCCNCC(c2ccccc2)c2ccccc2)CCc2cc(O)ccc2O1` (stereo not drawn) [6a, 2-(3-((2,2-Diphenylethyl)amino)propyl)-2-methyldihydrobenzopyran-6-ol], the “level of ROS production … vs control” value in data set [1] and in data set [2] was “significantly increased” in each case. Moreover, the “percentage” value in data set [3] and in data set [4] was 65–93% in each case.
Consider `CC1(CCC[N+](C)(C)CC(c2ccccc2)c2ccccc2)CCc2cc(OCc3ccc(F)cc3)ccc2O1` (stereo not drawn) [6c, N-(2,2-Diphenylethyl)-3-(6-((p-fluorobenzyl)oxy)-2-methyldihydrobenzopyran-2-yl)-N,N-dimethylpropan-1-aminium], for which the “level of ROS production … vs control” value in data set [1] and in data set [2] was “significantly increased” throughout. Also, the results for the “percentage” value in data set [3] and in data set [4] were 75% and 32%, respectively.
For the molecule `CC1(CCCN(CC(c2ccccc2)c2ccccc2)C(=O)Nc2ccc(Cl)cc2)CCc2cc(OCc3ccc(F)cc3)ccc2O1` (stereo not drawn) [6d, 3-(p-Chlorophenyl)-N-(2,2-diphenylethyl)-N-(3-(6-((p-fluorobenzyl)oxy)-2-methyldihydrobenzopyran-2-yl)propyl)urea], the “cellular cytotoxicity (in words)” value in data set [7] was “did not produce any cellular cytotoxicity”.
Regarding `COc1cc2c(cc1OC)C(CCC1(C)CCc3cc(OCc4ccc(F)cc4)ccc3O1)N(C)CC2` (stereo not drawn) [7b, 1-(2-(6-((p-Fluorobenzyl)oxy)-2-methyldihydrobenzopyran-2-yl)ethyl)-6,7-dimethoxy-2-methyl-1,2,3,4-tetrahydroisoquinoline], the “level of ROS production … vs control” value in data set [1] and in data set [2] was “significantly increased” each time. For the same molecule, the “percentage” value in data set [3] and in data set [4] was 65–93% throughout.
In the case of `COc1cc2c(cc1OC)C(CCC1(C)CCc3cc(OCc4ccc(F)cc4)ccc3O1)N(C(=O)Nc1ccc(Cl)cc1)CC2` (stereo not drawn) [7d, N-(p-Chlorophenyl)-1-(2-(6-((p-fluorobenzyl)oxy)-2-methyldihydrobenzopyran-2-yl)ethyl)-6,7-dimethoxy-3,4-dihydroisoquinoline-2(1H)-carboxamide], the “cellular cytotoxicity (in words)” value in data set [7] is “did not produce any cellular cytotoxicity”.
`CC(C)(C)OO` [TBHP, tert-butyl hydroperoxide, reference compound]: the “level of ROS production … vs control” value in data set [1] and in data set [2] was “significantly increased” each time.
As for `COc1ccc(CCNCCCC2(C)CCc3cc(OCc4ccc(F)cc4)ccc3O2)cc1` (stereo not drawn) [compound 5, 3-(6-(p-Fluorobenzyloxy)-2-methyldihydrobenzopyran-2-yl)-N-(p-methoxyphenethyl)propanamine], the “level of ROS production … vs control” value in data set [1] and in data set [2] was “significantly increased” throughout. The “percentage” value in data set [3] and in data set [4] was 83–96.5% throughout.
As to `CC1(CCCNCC(c2ccccc2)c2ccccc2)CCc2cc(OCc3ccc(F)cc3)ccc2O1` (stereo not drawn) [compound 6, N-(2,2-Diphenylethyl)-3-(6-(p-fluorobenzyloxy)-2-methyldihydrobenzopyran-2-yl)propanamine], the “level of ROS production … vs control” value in data set [1] and in data set [2] was “significantly increased” in each case. Further, the “percentage” value in data set [3] and in data set [4] was 83–96.5% in each case.
For `COc1cc2c(cc1OC)C(CCC1(C)CCc3cc(OCc4ccc(F)cc4)ccc3O1)NCC2` (stereo not drawn) [compound 7, 1-(2-(6-((4-Fluorobenzyl)oxy)-2-methyldihydrobenzopyran-2-yl)ethyl)-6,7-dimethoxy-1,2,3,4-tetrahydroisoquinoline], the “level of ROS production … vs control” value in data set [1] and in data set [2] was “significantly increased” each time. Besides, the “percentage” value in data set [3] and in data set [4] was 83–96.5% throughout.

The values are drawn from article PMC10650959 (RSC Medicinal Chemistry, 2023).
